{
  "source": "paper PMC4264455",
  "about": "(British Journal of Cancer, 2014)",
  "key": {"[1]": {"system": "CDK6", "settings": "ref Squires et al, 2009; cited from earlier work"}, "[2]": {"system": "human cancer cell lines", "settings": "in vitro studies; ref Squires et al, 2010; cited from earlier work"}, "[3]": {"system": "CDK4", "settings": "ref Squires et al, 2009; cited from earlier work"}, "[4]": {"system": "advanced solid malignancies or non-Hodgkin's lymphoma", "test": "Anti-tumour activity", "assay_type": "in vivo, human", "method_in_brief": "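Test compound given as a 1-h IV infusion on days 1, 4, 8 and 11 every 3 weeks, at 14.4–32.4 mg m−2. Radiological assessment was done after every two cycles. Response was graded by RECIST version 1.1. Treatment continued until progression, unacceptable toxicity or consent withdrawal.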"}, "[5]": {"system": "QTc intervals", "test": "ECG analysis", "assay_type": "in vivo, human", "method_in_brief": "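After dose level 1, patients with QTc ⩾460 ms at baseline, congenital long QT or QT-affecting medication were excluded. 12-lead ECGs were taken immediately before and after each infusion on days 1, 4, 8 and 11 of cycle 1, with a confirmatory ECG within 48 h of any abnormality. QT was machine-recorded with Bazett correction. At 27.0 mg m−2, 24-h ambulatory ECG started immediately after the cycle 1 infusion. An independent cardiologist reviewed all tracings.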"}, "[6]": {"test": "Pharmacokinetic analysis of plasma AT7519 after first 1-h intravenous infusion", "assay_type": "in vivo, human"}, "[7]": {"system": "patients with refractory solid tumors", "settings": "ref Mahadevan et al, 2011, cited from earlier work"}, "[8]": {"system": "patients with advanced refractory solid tumours or non-Hodgkin's lymphoma", "test": "Phase I dose escalation: safety, tolerability, DLT and adverse events", "assay_type": "in vivo, human"}, "[9]": {"settings": "19 patients evaluable for efficacy"}, "[10]": {"settings": "1-h intravenous infusion, day 1 cycle 1, 29 patients"}, "[11]": {"settings": "five consecutive days every 3 weeks"}},
  "note": "Entries after “also recorded” stand apart in the source; their conditions may differ.",
  "data": [
    {"smiles": "O=C(NC1CCNCC1)c1n[nH]cc1NC(=O)c1c(Cl)cccc1Cl", "note": "[AT7519, N-(4-piperidinyl)-4-(2,6-dichlorobenzoylamino)-1H-pyrazole-3-carboxamide]", "values": [
      {"measurement": "IC50", "setting": "[1]", "result": 170, "unit": "nM"},
      {"measurement": "concentrations at which anti-cancer activities were observed", "setting": "[2]", "result": "above 100 ng ml^−1"},
      {"measurement": "IC50", "setting": "[3]", "result": 100, "unit": "nM"},
      {"measurement": "complete or partial response", "setting": "[4]; [9]", "result": "no complete or partial response; also recorded: no partial response"},
      {"measurement": "patients with progressive disease as best response", "setting": "[4]; [9]", "result": "nine"},
      {"measurement": "duration of durable stable disease in one patient", "setting": "[4]; one patient with metastatic rectal cancer, 10 cycles", "result": 11.1, "unit": "months"},
      {"measurement": "median duration of stable disease", "setting": "[4]; ten patients with stable disease", "result": 3.3, "unit": "months"},
      {"measurement": "patients with transient QTc increases", "setting": "[5]; among the 24 patients with baseline QTc ⩽450 ms", "result": 10, "unit": "patients"},
      {"measurement": "QTc prolongation", "setting": "[5]; serial ECGs, 24-h ambulatory ECG in five patients at the RP2D level", "result": "no clinically significant QTc prolongations"},
      {"measurement": "plasma clearance", "setting": "[6]; [10]", "result": "0.28±0.26", "unit": "l min^−1 m^−2"},
      {"measurement": "volume of distribution", "setting": "[6]; [10]", "result": "289±218", "unit": "l m^−2"},
      {"measurement": "dose dependence of Cmax and plasma exposures", "setting": "[6]; 14.4 to 32.4 mg m^−2", "result": "apparent dose proportional increase; also recorded: linear pharmacokinetics"},
      {"measurement": "Cmax", "setting": "[6]; human, plasma, intravenous, 27 mg", "result": "591 ± 358", "unit": "ng/mL"},
      {"measurement": "half-life", "setting": "[6]; human, plasma, iv", "result": "786 ± 240", "unit": "min"},
      {"measurement": "dose at which one patient death from QTc prolongation was reported", "setting": "[7]; [11]", "result": 34, "unit": "mg m^−2 per day"},
      {"measurement": "minimal effective biological dose", "setting": "[7]; [11]", "result": 28.8, "unit": "mg m^−2 per day"},
      {"measurement": "dose at which dose-limiting toxicity (DLT) was initially seen", "setting": "[7]; × 5 days", "result": 14.4, "unit": "mg m^−2 per day"},
      {"measurement": "ALP elevation: No. of patients with AEs of any grade", "setting": "[8]; 14.4 mg m^−2 (n=5)", "result": "3 No. of patients"},
      {"measurement": "AST elevation: No. of patients with AEs of any grade", "setting": "[8]; 14.4 mg m^−2 (n=5)", "result": "2 No. of patients"},
      {"measurement": "Anaemia: No. of patients with AEs of any grade", "setting": "[8]; 14.4 mg m^−2 (n=5)", "result": "5 No. of patients"},
      {"measurement": "Anorexia: No. of patients with AEs of any grade", "setting": "[8]; 14.4 mg m^−2 (n=5)", "result": "0 No. of patients"},
      {"measurement": "Creatinine elevation: No. of patients with AEs of any grade", "setting": "[8]; 14.4 mg m^−2 (n=5)", "result": "1 No. of patients"},
      {"measurement": "Diarrhoea: No. of patients with AEs of any grade", "setting": "[8]; 14.4 mg m^−2 (n=5)", "result": "0 No. of patients"},
      {"measurement": "Fatigue: No. of patients with AEs of any grade", "setting": "[8]; 14.4 mg m^−2 (n=5)", "result": "0 No. of patients"},
      {"measurement": "Hyperglycaemia (random): No. of patients with AEs of any grade", "setting": "[8]; 14.4 mg m^−2 (n=5)", "result": "0 No. of patients"},
      {"measurement": "Infection without neutropenia: No. of patients with AEs of any grade", "setting": "[8]; 14.4 mg m^−2 (n=5)", "result": "0 No. of patients"},
      {"measurement": "Lymphopenia: No. of patients with AEs of any grade", "setting": "[8]; 14.4 mg m^−2 (n=5)", "result": "4 No. of patients"},
      {"measurement": "Mucositis: No. of patients with AEs of any grade", "setting": "[8]; 14.4 mg m^−2 (n=5)", "result": "0 No. of patients"},
      {"measurement": "Nausea: No. of patients with AEs of any grade", "setting": "[8]; 14.4 mg m^−2 (n=5)", "result": "1 No. of patients"},
      {"measurement": "Neutropenia: No. of patients with AEs of any grade", "setting": "[8]; 14.4 mg m^−2 (n=5)", "result": "0 No. of patients"},
      {"measurement": "Thrombocytopenia: No. of patients with AEs of any grade", "setting": "[8]; 14.4 mg m^−2 (n=5)", "result": "0 No. of patients"},
      {"measurement": "Vomiting: No. of patients with AEs of any grade", "setting": "[8]; 14.4 mg m^−2 (n=5)", "result": "1 No. of patients"},
      {"measurement": "ALP elevation: No. of patients with AEs of any grade", "setting": "[8]; 21.6 mg m^−2 (n=7)", "result": "5 No. of patients"},
      {"measurement": "AST elevation: No. of patients with AEs of any grade", "setting": "[8]; 21.6 mg m^−2 (n=7)", "result": "2 No. of patients"},
      {"measurement": "Anaemia: No. of patients with AEs of any grade", "setting": "[8]; 21.6 mg m^−2 (n=7)", "result": "6 No. of patients"},
      {"measurement": "Anorexia: No. of patients with AEs of any grade", "setting": "[8]; 21.6 mg m^−2 (n=7)", "result": "1 No. of patients"},
      {"measurement": "Creatinine elevation: No. of patients with AEs of any grade", "setting": "[8]; 21.6 mg m^−2 (n=7)", "result": "1 No. of patients"},
      {"measurement": "Diarrhoea: No. of patients with AEs of any grade", "setting": "[8]; 21.6 mg m^−2 (n=7)", "result": "2 No. of patients"},
      {"measurement": "Fatigue: No. of patients with AEs of any grade", "setting": "[8]; 21.6 mg m^−2 (n=7)", "result": "4 No. of patients"},
      {"measurement": "Hyperglycaemia (random): No. of patients with AEs of any grade", "setting": "[8]; 21.6 mg m^−2 (n=7)", "result": "1 No. of patients"},
      {"measurement": "Infection without neutropenia: No. of patients with AEs of any grade", "setting": "[8]; 21.6 mg m^−2 (n=7)", "result": "1 No. of patients"},
      {"measurement": "Lymphopenia: No. of patients with AEs of any grade", "setting": "[8]; 21.6 mg m^−2 (n=7)", "result": "5 No. of patients"},
      {"measurement": "Mucositis: No. of patients with AEs of any grade", "setting": "[8]; 21.6 mg m^−2 (n=7)", "result": "3 No. of patients"},
      {"measurement": "Nausea: No. of patients with AEs of any grade", "setting": "[8]; 21.6 mg m^−2 (n=7)", "result": "2 No. of patients"},
      {"measurement": "Neutropenia: No. of patients with AEs of any grade", "setting": "[8]; 21.6 mg m^−2 (n=7)", "result": "0 No. of patients"},
      {"measurement": "Thrombocytopenia: No. of patients with AEs of any grade", "setting": "[8]; 21.6 mg m^−2 (n=7)", "result": "1 No. of patients"},
      {"measurement": "Vomiting: No. of patients with AEs of any grade", "setting": "[8]; 21.6 mg m^−2 (n=7)", "result": "1 No. of patients"},
      {"measurement": "ALP elevation: No. of patients with AEs of any grade", "setting": "[8]; 27.0 mg m^−2 (n=15)", "result": "7 No. of patients"},
      {"measurement": "AST elevation: No. of patients with AEs of any grade", "setting": "[8]; 27.0 mg m^−2 (n=15)", "result": "9 No. of patients"},
      {"measurement": "Anaemia: No. of patients with AEs of any grade", "setting": "[8]; 27.0 mg m^−2 (n=15)", "result": "12 No. of patients"},
      {"measurement": "Anorexia: No. of patients with AEs of any grade", "setting": "[8]; 27.0 mg m^−2 (n=15)", "result": "2 No. of patients"},
      {"measurement": "Creatinine elevation: No. of patients with AEs of any grade", "setting": "[8]; 27.0 mg m^−2 (n=15)", "result": "1 No. of patients"},
      {"measurement": "Diarrhoea: No. of patients with AEs of any grade", "setting": "[8]; 27.0 mg m^−2 (n=15)", "result": "3 No. of patients"},
      {"measurement": "Fatigue: No. of patients with AEs of any grade", "setting": "[8]; 27.0 mg m^−2 (n=15)", "result": "10 No. of patients"},
      {"measurement": "Hyperglycaemia (random): No. of patients with AEs of any grade", "setting": "[8]; 27.0 mg m^−2 (n=15)", "result": "9 No. of patients"},
      {"measurement": "Infection without neutropenia: No. of patients with AEs of any grade", "setting": "[8]; 27.0 mg m^−2 (n=15)", "result": "3 No. of patients"},
      {"measurement": "Lymphopenia: No. of patients with AEs of any grade", "setting": "[8]; 27.0 mg m^−2 (n=15)", "result": "13 No. of patients"},
      {"measurement": "Mucositis: No. of patients with AEs of any grade", "setting": "[8]; 27.0 mg m^−2 (n=15)", "result": "11 No. of patients"},
      {"measurement": "Nausea: No. of patients with AEs of any grade", "setting": "[8]; 27.0 mg m^−2 (n=15)", "result": "6 No. of patients"},
      {"measurement": "Neutropenia: No. of patients with AEs of any grade", "setting": "[8]; 27.0 mg m^−2 (n=15)", "result": "4 No. of patients"}
    ]}
  ]
}
